Measured values as given in ChEMBL document CHEMBL4373647, “Design, synthesis, and antimicrobial evaluation of 1,4-dihydroindeno[1,2-c]pyrazole tethered carbohydrazide hybrids: exploring their in silico ADMET, ergosterol inhibition and ROS inducing potential” (Medchemcomm, 2019).
Converted amounts (≈) assume the structure as drawn. The source made the active and inactive calls. The rule behind the calls is not given here.

Key:
Micrococcus luteus = experiment: Antibacterial activity against Micrococcus luteus MTCC 2470 assessed as inhibition of bacterial growth incubated for 24 hrs by agar well diffusion method; assay type: functional; settings: MTCC 2470, 24 h
Outline: (§1)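 Strains from MTCC; inoculum at 0.5 McFarland spread on Mueller-Hinton agar; 6 mm wells loaded with compound over 125–0.97 µg/mL; ciprofloxacin positive control (same range), DMSO negative control. Plates held 24 h at 37 °C; MIC taken as lowest concentration giving a clear inhibition zone. Triplicate runs, mean MIC reported.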

Staphylococcus aureus [1] = experiment: Antibacterial activity against Staphylococcus aureus MTCC 96 assessed as inhibition of bacterial growth incubated for 24 hrs by agar well diffusion method; assay type: functional; settings: MTCC 96, 24 h; outline: as §1
Staphylococcus aureus [2] = experiment: Antibacterial activity against Staphylococcus aureus MLS-16 MTCC 2940 assessed as inhibition of bacterial growth incubated for 24 hrs by agar well diffusion method; assay type: functional; settings: MLS-16 MTCC 2940, 24 h; outline: as §1
Bacillus subtilis [3] = experiment: Antibacterial activity against Bacillus subtilis MTCC 121 assessed as inhibition of bacterial growth incubated for 24 hrs by agar well diffusion method; assay type: functional; settings: MTCC 121, 24 h; outline: as §1
Candida albicans [4] = experiment: Antifungal activity against Candida albicans MTCC 183 assessed as inhibition of fungal growth incubated for 24 hrs by agar well diffusion method; assay type: functional
Outline: (§2)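 Candida strains from MTCC, pre-cultured and spread on Mueller Hinton agar. Wells received compound dissolved in 10% DMSO, 125–0.97 µg/mL; miconazole standard over the same range, DMSO negative control. After 24 h at 37 °C, MIC was read as the lowest concentration giving an inhibition zone. Duplicate experiments, means given.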

Candida albicans [5] = experiment: Antifungal activity against Candida albicans MTCC 227 assessed as inhibition of fungal growth incubated for 24 hrs by agar well diffusion method; assay type: functional; settings: MTCC 227, 24 h; outline: as §2
Candida albicans [6] = experiment: Antifungal activity against Candida albicans MTCC 1637 assessed as inhibition of fungal growth incubated for 24 hrs by agar well diffusion method; assay type: functional; settings: MTCC 1637, 24 h; outline: as §2
Candida albicans [7] = experiment: Antifungal activity against Candida albicans MTCC 3018 assessed as inhibition of fungal growth incubated for 24 hrs by agar well diffusion method; assay type: functional; settings: MTCC 3018, 24 h; outline: as §2
Candida albicans [8] = experiment: Antifungal activity against Candida albicans MTCC 4748 assessed as inhibition of fungal growth incubated for 24 hrs by agar well diffusion method; assay type: functional; settings: MTCC 4748, 24 h; outline: as §2
Candida albicans [9] = experiment: Antifungal activity against Candida albicans MTCC 7315 assessed as inhibition of fungal growth incubated for 24 hrs by agar well diffusion method; assay type: functional; settings: MTCC 7315, 24 h; outline: as §2
Candida parapsilosis [10] = experiment: Antifungal activity against Candida parapsilosis MTCC 1744 assessed as inhibition of fungal growth incubated for 24 hrs by agar well diffusion method; assay type: functional; settings: Lodderomyces parapsilosis, MTCC 1744, 24 h; outline: as §2
Nakaseomyces glabratus [11] = experiment: Antifungal activity against Candida glabrata MTCC 3019 assessed as inhibition of fungal growth incubated for 24 hrs by agar well diffusion method; assay type: functional; settings: MTCC 3019, 24 h; outline: as §2
Pichia sporocuriosa [12] = experiment: Antifungal activity against Issatchenkia hanoiensis MTCC 4755 assessed as inhibition of fungal growth incubated for 24 hrs by agar well diffusion method; assay type: functional; settings: MTCC 4755, 24 h; outline: as §2
Staphylococcus aureus [13] = experiment: Bactericidal activity against Staphylococcus aureus MTCC 96 assessed as bacterial killing incubated for 24 hrs; assay type: functional; settings: MTCC 96, 24 h
Outline: (§3)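 Broth tube assay: compound at 0–125 µg/mL in Mueller Hinton broth, overnight culture added to 0.5 McFarland (1.5 × 10^8 cfu/mL), held 24 h at 37 °C. 10 µL from each tube plated on Mueller Hinton agar. MBC is the lowest concentration that kills the strain. Duplicates, means reported.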

Bacillus subtilis [14] = experiment: Bactericidal activity against Bacillus subtilis MTCC 121 assessed as bacterial killing incubated for 24 hrs; assay type: functional; settings: MTCC 121, 24 h; outline: as §3
Escherichia coli [15] = experiment: Bactericidal activity against Escherichia coli MTCC 739 assessed as bacterial killing incubated for 24 hrs; assay type: functional; settings: MTCC 739, 24 h; outline: as §3
MRC5 = experiment: Cytotoxicity against human MRC5 cells incubated for 48 hrs by MTT assay; assay type: cell-based; settings: MRC5, 48 h
Outline: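 Normal human lung MRC5 cells grown 24 h in 96-well plates, then exposed to a range of compound concentrations for 48 h. MTT (250 µg/mL) added for 2 h, medium replaced by DMSO, absorbance read at 570 nm. Miconazole positive control, DMSO negative control. Triplicates, mean ± S.D.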

Pichia kudriavzevii = experiment: Antifungal activity against Candida krusei MTCC 3020 assessed as inhibition of fungal growth incubated for 24 hrs by agar well diffusion method; assay type: functional; settings: MTCC 3020, 24 h; outline: as §2
Candida albicans [16] = experiment: Fungicidal activity against Candida albicans MTCC 183 assessed as fungal killing incubated for 24 hrs; assay type: functional
Outline: (§4)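 Compound at 125–0.97 µg/mL in Mueller Hinton broth in microcentrifuge tubes, each Candida strain added, held 24 h at 37 °C. 10 µL of the treated suspension plated on Mueller Hinton agar and incubated a further 24 h at 37 °C. MFC is the lowest concentration that kills the strain. Duplicates, means reported.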

Candida albicans [17] = experiment: Fungicidal activity against Candida albicans MTCC 4748 assessed as fungal killing incubated for 24 hrs; assay type: functional; settings: MTCC 4748, 24 h; outline: as §4
Candida albicans [18] = experiment: Fungicidal activity against Candida albicans MTCC 7315 assessed as fungal killing incubated for 24 hrs; assay type: functional; settings: MTCC 7315, 24 h; outline: as §4
Candida parapsilosis [19] = experiment: Fungicidal activity against Candida parapsilosis MTCC 1744 assessed as fungal killing incubated for 24 hrs; assay type: functional; settings: Lodderomyces parapsilosis, MTCC 1744, 24 h; outline: as §4
Nakaseomyces glabratus [20] = experiment: Fungicidal activity against Candida glabrata MTCC 3019 assessed as fungal killing incubated for 24 hrs; assay type: functional; settings: MTCC 3019, 24 h; outline: as §4
Pichia sporocuriosa [21] = experiment: Fungicidal activity against Issatchenkia hanoiensis MTCC 4755 assessed as fungal killing incubated for 24 hrs; assay type: functional; settings: MTCC 4755, 24 h; outline: as §4
Bacillus subtilis [22] = experiment: Ratio of MBC to MIC against Bacillus subtilis MTCC 121; assay type: functional
Candida albicans [23] = experiment: Ratio of MFC to MIC against Candida albicans MTCC 183; assay type: functional
Candida albicans [24] = experiment: Ratio of MFC to MIC against Candida albicans MTCC 227; assay type: functional
Outline: (§5)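 MIC by agar well diffusion: Candida lawns on Mueller-Hinton agar, wells loaded with compound in 10% DMSO (125–0.97 µg/mL), 24 h at 37 °C, lowest concentration giving an inhibition zone. MFC: compound in Mueller-Hinton broth (125–0.97 µg/mL) with yeast, 24 h at 37 °C, 10 µL plated on agar, lowest killing concentration after 24 h. Ratio is MFC/MIC.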

Candida albicans [25] = experiment: Ratio of MFC to MIC against Candida albicans MTCC 1637; assay type: functional
Candida albicans [26] = experiment: Ratio of MFC to MIC against Candida albicans MTCC 3018; assay type: functional; outline: as §5
Candida albicans [27] = experiment: Ratio of MFC to MIC against Candida albicans MTCC 4748; assay type: functional; outline: as §5
Candida albicans [28] = experiment: Ratio of MFC to MIC against Candida albicans MTCC 7315; assay type: functional; outline: as §5
Candida parapsilosis [29] = experiment: Ratio of MFC to MIC against Candida parapsilosis MTCC 1744; assay type: functional; outline: as §5
Nakaseomyces glabratus [30] = experiment: Ratio of MFC to MIC against Candida glabrata MTCC 3019; assay type: functional; outline: as §5
Pichia sporocuriosa [31] = experiment: Ratio of MFC to MIC against Issatchenkia hanoiensis MTCC 4755; assay type: functional; outline: as §5
Escherichia coli [32] = experiment: Ratio of MBC to MIC for Escherichia coli MTCC 739; assay type: functional
Pseudomonas aeruginosa = experiment: Ratio of MBC to MIC for Pseudomonas aeruginosa MTCC 2453; assay type: functional
Raoultella planticola = experiment: Ratio of MBC to MIC for Klebsiella planticola MTCC 530; assay type: functional

Compound	MIC (Micrococcus luteus) [µg/mL]	MIC (Staphylococcus aureus [1]) [µg/mL]	MIC (Staphylococcus aureus [2]) [µg/mL]	MIC (Bacillus subtilis [3]) [µg/mL]	MIC (Candida albicans [5]) [µg/mL]	MIC (Candida albicans [6]) [µg/mL]	MIC (Candida albicans [7]) [µg/mL]	MIC (Candida albicans [8]) [µg/mL]	MIC (Candida albicans [9]) [µg/mL]	MIC (Candida parapsilosis [10]) [µg/mL]	MIC (Nakaseomyces glabratus [11]) [µg/mL]	MIC (Pichia sporocuriosa [12]) [µg/mL]	MBC (Staphylococcus aureus [13]) [µg/mL]	MBC (Bacillus subtilis [14]) [µg/mL]	MBC (Escherichia coli [15]) [µg/mL]	IC50 (MRC5) [µg/mL]	MIC (Pichia kudriavzevii) [µg/mL]	MFC (Candida albicans [17]) [µg/mL]	MFC (Candida albicans [18]) [µg/mL]	MFC (Candida parapsilosis [19]) [µg/mL]	other results
COc1ccc2c(c1)Cc1c(C(=O)N/N=C/c3ccc(O)c(OC)c3)n[nH]c1-2	3.9 (≈ 10.3 µM)	3.9 (≈ 10.3 µM)	3.9 (≈ 10.3 µM)	7.8 (≈ 20.6 µM)	3.9 (≈ 10.3 µM)	7.8 (≈ 20.6 µM)	7.8 (≈ 20.6 µM)	7.8 (≈ 20.6 µM)	7.8 (≈ 20.6 µM)	7.8 (≈ 20.6 µM)	7.8 (≈ 20.6 µM)	15.6 (≈ 41.2 µM)	7.8 (≈ 20.6 µM)	15.6 (≈ 41.2 µM)	7.8 (≈ 20.6 µM)	40.8 (≈ 108 µM)	7.8 (≈ 20.6 µM)	15.6 (≈ 41.2 µM)	15.6 (≈ 41.2 µM)	15.6 (≈ 41.2 µM)	MIC (Candida albicans [4]; MTCC 183, 24 h): 15.6 µg/mL (≈ 41.2 µM); MFC (Candida albicans [16]; MTCC 183, 24 h): 31.2 µg/mL (≈ 82.5 µM); MFC (Nakaseomyces glabratus [20]): 15.6 µg/mL (≈ 41.2 µM); MFC (Pichia sporocuriosa [21]): 31.2 µg/mL (≈ 82.5 µM); Ratio (Bacillus subtilis [22]): 2; Ratio (Candida albicans [23]): 2; Ratio (Candida albicans [24]): 2; Ratio (Candida albicans [25]): 2; Ratio (Candida albicans [26]): 2; Ratio (Candida albicans [27]): 2; Ratio (Candida albicans [28]): 2; Ratio (Candida parapsilosis [29]): 2; Ratio (Nakaseomyces glabratus [30]): 2; Ratio (Pichia sporocuriosa [31]): 2; Ratio (Escherichia coli [32]): 2; Ratio (Pseudomonas aeruginosa): 2; Ratio (Raoultella planticola): 2
O=C(N/N=C/c1ccc(O)cc1)c1n[nH]c2c1Cc1cc(F)ccc1-2	7.8 (≈ 23.2 µM)	3.9 (≈ 11.6 µM)	3.9 (≈ 11.6 µM)	7.8 (≈ 23.2 µM)	7.8 (≈ 23.2 µM)	15.6 (≈ 46.4 µM)	15.6 (≈ 46.4 µM)	15.6 (≈ 46.4 µM)	15.6 (≈ 46.4 µM)	15.6 (≈ 46.4 µM)	15.6 (≈ 46.4 µM)	31.2 (≈ 92.8 µM)	7.8 (≈ 23.2 µM)	15.6 (≈ 46.4 µM)	7.8 (≈ 23.2 µM)	28.9 (≈ 85.9 µM)	15.6 (≈ 46.4 µM)	31.2 (≈ 92.8 µM)	31.2 (≈ 92.8 µM)	31.2 (≈ 92.8 µM)	MIC (Candida albicans [4]): inactive; MFC (Candida albicans [16]): inactive; MFC (Nakaseomyces glabratus [20]): 31.2 µg/mL (≈ 92.8 µM); MFC (Pichia sporocuriosa [21]): 62.4 µg/mL (≈ 186 µM); Ratio (Bacillus subtilis [22]): 2; Ratio (Candida albicans [23]): 2; Ratio (Candida albicans [24]): 2; Ratio (Candida albicans [25]): 2; Ratio (Candida albicans [26]): 2; Ratio (Candida albicans [27]): 2; Ratio (Candida albicans [28]): 2; Ratio (Candida parapsilosis [29]): 2; Ratio (Nakaseomyces glabratus [30]): 2; Ratio (Pichia sporocuriosa [31]): 2; Ratio (Escherichia coli [32]): 2; Ratio (Pseudomonas aeruginosa): 2; Ratio (Raoultella planticola): 2
COc1ccc2c(c1)Cc1c(C(=O)N/N=C/c3c(F)cc(F)cc3F)n[nH]c1-2	7.8 (≈ 20.2 µM)	3.9 (≈ 10.1 µM)	3.9 (≈ 10.1 µM)	7.8 (≈ 20.2 µM)	7.8 (≈ 20.2 µM)	15.6 (≈ 40.4 µM)	7.8 (≈ 20.2 µM)	15.6 (≈ 40.4 µM)	15.6 (≈ 40.4 µM)	15.6 (≈ 40.4 µM)	15.6 (≈ 40.4 µM)	15.6 (≈ 40.4 µM)	7.8 (≈ 20.2 µM)	15.6 (≈ 40.4 µM)	7.8 (≈ 20.2 µM)	37.2 (≈ 96.3 µM)	15.6 (≈ 40.4 µM)	31.2 (≈ 80.8 µM)	31.2 (≈ 80.8 µM)	31.2 (≈ 80.8 µM)	MIC (Candida albicans [4]): inactive; MFC (Candida albicans [16]): inactive; MFC (Nakaseomyces glabratus [20]): 31.2 µg/mL (≈ 80.8 µM); MFC (Pichia sporocuriosa [21]): 31.2 µg/mL (≈ 80.8 µM); Ratio (Bacillus subtilis [22]): 2; Ratio (Candida albicans [23]): 2; Ratio (Candida albicans [24]): 2; Ratio (Candida albicans [25]): 2; Ratio (Candida albicans [26]): 2; Ratio (Candida albicans [27]): 2; Ratio (Candida albicans [28]): 2; Ratio (Candida parapsilosis [29]): 2; Ratio (Nakaseomyces glabratus [30]): 2; Ratio (Pichia sporocuriosa [31]): 2; Ratio (Escherichia coli [32]): 2; Ratio (Pseudomonas aeruginosa): 2; Ratio (Raoultella planticola): 2
